Assay results from the EternaBench riboswitch data.

System: MS2 coat protein
Assay: apparent Kd, MS2 coat protein; higher = weaker binding; RNA-MaP array; FMN 200 µM where present
Procedure, shortened: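 The apparent Kd comes from binding curves fitted cluster by cluster, filtered, and summarised as a median. Those curves followed SNAP-549-labelled MS2 coat protein from 0.7 or 1.5 nM, doubling to 3 µM, on Illumina sequencing-chip clusters where stalled E. coli RNA polymerase had transcribed the designs, without and then with constant ligand. The buffer was 100 mM Tris-HCl pH 7.5, 80 mM KCl, 4 mM MgCl2, BSA, DTT, yeast tRNA and Tween-20, and green signal was normalised to red-channel RNA signal and control-cluster median Fmax.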

[1] = designed as: ON switch for flavin mononucleotide, no ligand
[2] = ligand present: flavin mononucleotide, designed as: ON switch for flavin mononucleotide
[3] = designed as: OFF switch for flavin mononucleotide, no ligand
[4] = ligand present: flavin mononucleotide, designed as: OFF switch for flavin mononucleotide

| Sequence | apparent Kd [1] | apparent Kd [2] | apparent Kd [3] | apparent Kd [4] |
| --- | --- | --- | --- | --- |
| AAAAAACAUGAGGAUCACCCAUGUCUUCGGACGUGAGGAUAUGUACAGACUUCGGUCUGUACAGAAGGCACGUAAA | 51 nM | 23 nM | – | – |
| AUCAGCUCGUGAGGAUAUACAUGAUAGAUCGAUUAAUUAAUUAAUUUAACAUGAGGAUCACCCAUGUAGAAGGCACGAGCUGAU | – | – | 56.1 nM | 61.7 nM |
| ACAUUGCGAGGAUAUACAUGAGGAUCACCCAUGUGGUAGCAGAUACGGUAGGGCUAGUGUAGAAGGUGUCAUGG | – | – | 112 nM | 96.3 nM |
| UUUUGACAUGAGGAUCACCCAUGUGAGGAUAUGGAGCGCGACCGCGCGGUCGCGUACACCAGAAGGCGCAGGAA | – | – | 40.3 nM | 70.8 nM |
| UUACUCAUGUAAGGAUAUGCAGCCGAAACGGCUGCAGAAGGUACUAAAAUACAUGAGGAUCACCCAUGUCUUUUUAAUUUAGAU | 75.5 nM | 47.6 nM | – | – |
| UGGUACUAGGGAGGAUAUGGGAAGAUACAUGAGGAUCACCCAUGUUUAAGAAUGCCGAGAGGCAACUAGAAGGCCCUAAUACCU | 400 nM | 19.1 nM | – | – |
| AGGCUAUUAGGAUAUACAUGAGGAUCACCCAUGUCGAUCUACAGGCUACGGCACGGCAGUAGAAGGAAUGGCCG | – | – | 15.7 nM | 16.7 nM |
| UGUCGGAGCAGAGGAUAUUACAUGAGGAUCACCCAUGUAUGAACCAAUAGCUGGAGACAGCAAUGUAAGAAGGCUGCUCCGACA | – | – | 12.2 nM | 171 nM |
| GAUUAACAUGAGGAUCACCCAUGUGAGGAUAUGAACUAGACCACUUACCCGAUAUUGUUCAGAAGGCGCAUUCU | – | – | 34.1 nM | 39.5 nM |
| CCGGAAGUAGAGGAUAUAGGAGUCGAUAGACUCCUAGAAGGCUAUACAUGAGGAUCACCCAUGUGUCCUACCGG | – | – | 19.6 nM | 31 nM |
| GAGAGAGGGUGAGGAUAUUUAGUGAUAAUGAUAAAAGAAGGCACAGACAUGAGGAUCACCCAUGUGGGAAUAAUCCAGAGAGAG | 305 nM | 288 nM | – | – |
| AAUAUGAGCUGGUUUAAACUCAAAACAUGAGGAUCACCCAUGUAGGAUAUCAGCACGAUAAGUGCUGAGAAGGACAUCCAGCUC | – | – | 14.2 nM | 16.5 nM |
| AAUAACAGAGGAUAUACUGUUUUAUGUGUUUGUUAUUUUAAACAUGAGGAUCACCCAUGUAGAAGGCUGAAUAA | – | – | 22.5 nM | 21.7 nM |
| AGCGUGGUCCACUUGGACGCCUACGAGGAUAUCCUGUCACAUGAGGAUCACCCAUGUAGGCACACGGAGAAGGCGUAGACUUAA | 25.8 nM | 6.8 nM | – | – |
| CGUGACGACAUAGGAUAUUGAUACAUGAGGAUCACCCAUGUCACCCAUUUAUCUCUAAGUGUUGACAAGAAGGAUGUGGUCACG | 10.1 nM | 9.33 nM | – | – |
| CGGGCGCGAGUAGGAUAUGUAUAUUUGCCGGGUCCGUGAUCACAUGAGGAUCACCCAUGUGGUAAGCAGAAGGAUUCGGUCCGA | – | – | 6.04 nM | 7.8 nM |
| GGAUAGGACAGAGGAUAUACGUGUUAGAGAUACUAGCAAAAUUUCCUCACAUGAGGAUCACCCAUGUAGAAGGCUGUCCUAUCG | – | – | 23.1 nM | 413 nM |
| CGGCGCUGUCGAGAGGAUAUGCGGUGAUGGACAUGAGGAUCACCCAUGUUAGCGAUAGCAUCACGGUAGAAGGCUCCACAGCCGU | 31.8 nM | 13 nM | – | – |
| GAAUUCGCAUGAGGAUAUGCACUCAUUUCAUGUGCAGAAGGUAUAACAUUAGACAUGAGGAUCACCCAUGUAUUGGUCAUUAAC | 13.7 nM | 12.1 nM | – | – |
| AAAAAGUCAGGAUAUCGGAAAAAAAAAAAAAAAAAAAAAAACGAGAAGGGACAUGAGGAUCACCCAUGUAAAAA | – | – | 55.8 nM | 68.2 nM |
| GCUGCCGAUGCAGGAUAUCAGCACGUGUAGUGCUGAGAAGGGCACAUGAGGAUCACCCAUGUGAUCAAUUAAUAUCCGUGCAGC | – | – | 5.89 nM | 7.78 nM |

| Sequence | apparent Kd [1] | apparent Kd [2] | apparent Kd [3] | apparent Kd [4] |
| --- | --- | --- | --- | --- |
| CGAUAGGACAGAGGAUAUACACAUGAGGAUCACCCAUGUAAUUACAAUUCUUGUGGUUCUUCCAUGUAGAAGGCUGUCCUAUCG | – | – | 113 nM | 335 nM |
| CUGUACAUAUCAGGAUAUCUAUUUCCUACAUGAGGAUCACCCAUGUAGGUGAUCACCCAAGUAAAGGAGAAGGGAUAUGUAUAG | 66.4 nM | 23.7 nM | – | – |
| GCAUCACAUGAGGAUCACCCAUGUCUUCGGAGUGGAGGAUAUGGUCACUGUAAACAGUGGCCAGAAGGCCGGAUGC | 82.6 nM | 94.5 nM | – | – |
| CAGACCGGCAUAGGAUAUGUCGACAUGAGGAUCACCCAUGUAAGCCUUGUCUGGUCCGGUGUGUGACAGAAGGAUGUCGGCCAU | – | – | 37.7 nM | 26.4 nM |
| UUGAAGUCAUCAGGAUAUAGUAUUAAAGACAUUUAUAUUUUCAAACAUGAGGAUCACCCAUGUCGCUAGAAGGGAUUAUAGAUU | – | – | 49.1 nM | 44.9 nM |
| GGGCUGUCAGGAUAUCUCGGGCUCGGGUAAAUCUGGGUCUGGGAGAAGGGACAUGAGGAUCACCCAUGUGGCCC | – | – | 34.3 nM | 37.9 nM |
| CGGUUCUGAGGAUAUCCACCCUCAUACAUGAGGAUCACCCAUGUUCACCCUUGGGUUCCCGGAGAAGGCAGUUUUC | – | – | 233 nM | 570 nM |
| AUCAGCUCGUCAGGAUAUACGUCACUGCGUCAGCAGAGUGGUAAGAUCACAUGAGGAUCACCCAUGUAGAAGGGACGAGCUGAU | – | – | 39.5 nM | 421 nM |
| CAGGUAGACUGAGGAUAUACAGACCUAGUCUAUCUAGGUCAAUUCCUUACAUGAGGAUCACCCAUGUAGAAGGCAGUCUGCCUG | – | – | 18.7 nM | 38.8 nM |
| GCACAUGAUACAGGAUAUGUUUUUUAAUUUAUUAUGAGUUAUAUAUUAUUUACAGAAGGGUAUACAUGAGGAUCACCCAUGUGC | – | – | 40.9 nM | 31.4 nM |
| AGCAAGCGAGGAUAUGCUCGGGUUGCUUGUCGAGAGGAUACACAUGAGGAUCACCCAUGUAGAAGGUGUAUAAA | – | – | 37.7 nM | 28.4 nM |
| AAAAAAAAAAGGCAGGAUAUCCAAAAAAAAACAUGAGGAUCACCCAUGUAAAAAAAAAAAAAAUGGGAGAAGGGCCAAAAAAAAAA | 39.2 nM | 14.3 nM | – | – |
| CCUUUUGUAUAAGGAUAUGUAACAAGGCGUAGGUGGGUAGGACUUGCGCUUACAGAAGGUAUACAUGAGGAUCACCCAUGUCGA | – | – | 32.4 nM | 240 nM |
| AAUUGAAACGUAGGAUAUCGCUAUAAAUUAAUUCGAGAAGGACGUACAUGAGGAUCACCCAUGUUAAAUGGUGUAGUUUAGUUG | – | – | 108 nM | 270 nM |
| GAAAAGGUAGGAUAUACGAAAAAAAAGGGUAGAAAAAAAACACAUGAGGAUCACCCAUGUAGAAGGACCAAAAG | – | – | 31.9 nM | 94.1 nM |
| GUUCUGCCUCCUGCCGGAACAUGAGGAUCACCCAUGUUGCCUGAGGAUAUCCUAUGGCUCCCACAGGAGAAGGCAGGCAACAUA | – | – | 86.2 nM | 371 nM |
| CCUCUACAUGAGGAUCACCCAUGUGAGGAUAUAUGCCCAUUACGCCAAGGGCGUGAUGAUAGAAGGCACAGGGU | – | – | 22.4 nM | 71.1 nM |
| CUGCCGUAGGAGAAGGACGGCGGGUUAUUUUUGUACAUGAGGAUCACCCAUGUAGGAUAUCCUACGUCAGGCGACCUACUACAG | – | – | 33 nM | 34.5 nM |
| AUCAGCUCGUCAGGAUAUACGUCACUGCGUCAGCAGUGUGGUAAGAUCACAUGAGGAUCACCCAUGUAGAAGGGACGCGCUGAU | – | – | 13.3 nM | 226 nM |
| GUAGCAUAAUCAGGAUAUUCAGAGAAUAGAUAGACAUGAGGAUCACCCAUGUGGCGAAAGCCUAGGGAGAAGGGAUAAUGCUAC | 190 nM | 32.5 nM | – | – |
| CUAUUUUUACAGAAGGUUUAAUACUAUGUAUGAGAAGGAUAUGUAACAUGAGGAUCACCCAUGUUUUAUUUAUAUGAGGUUCGU | – | – | 13.4 nM | 11.4 nM |
